≈ marks a conversion by molar mass, not a printed value. Calls of active or inactive are those of the source. The calls are words filed in the database; no cut-off is given here.
Assays:
HepG2 = test: Cytotoxicity against human HepG2 cells after 48 hrs by neutral red; format: cell-based; conditions: HepG2, 48 h
[1] = Cytotoxicity against pig LLC-PK11 cells after 48 hrs by neutral red; format: cell-based; conditions: Sus scrofa, LLC-PK11, 48 h
Vero = test: Cytotoxicity against african green monkey Vero cells after 48 hrs by neutral red; format: cell-based; conditions: Chlorocebus sabaeus
Cryptococcus neoformans [2] = test: Antifungal activity against Cryptococcus neoformans ATCC 90113 after 72 hrs; format: functional; conditions: ATCC 90113, 72 h
Summary of the method: (§1)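 MIC is the lowest concentration with no detectable growth. MFC: 5 μL from each clear well moved to agar at 35°C, 48 h for Candida spp. and A. fumigatus, 72 h for C. neoformans; lowest concentration that kills. Values are means of three independent experiments (two for one analog).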

Pichia kudriavzevii [3] = test: Antifungal activity against Candida krusei ATCC 6258 after 48 hrs; format: functional; conditions: ATCC 6258, 48 h; summary of the method: as §1
Aspergillus fumigatus [4] = test: Antifungal activity against Aspergillus fumigatus ATCC 90906 after 48 hrs; format: functional; conditions: ATCC 90906, 48 h; summary of the method: as §1
Candida albicans [5] = test: Antifungal activity against Candida albicans ATCC 90028 after 48 hrs; format: functional; conditions: ATCC 90028, 48 h; summary of the method: as §1
Nakaseomyces glabratus [6] = test: Antifungal activity against Candida glabrata ATCC 90030 after 48 hrs; format: functional; conditions: ATCC 90030, 48 h; summary of the method: as §1
Aspergillus fumigatus [7] = test: Antifungal activity against Aspergillus fumigatus ATCC 90906 after 48 hrs by spectrophotometry; format: functional; conditions: ATCC 90906, 48 h; summary of the method: as §1
Cryptococcus neoformans [8] = test: Antifungal activity against Cryptococcus neoformans ATCC 90113 after 72 hrs by spectrophotometry; format: functional; conditions: ATCC 90113, 72 h; summary of the method: as §1
Pichia kudriavzevii [9] = test: Antifungal activity against Candida krusei ATCC 6258 after 48 hrs by spectrophotometry; format: functional; conditions: ATCC 6258, 48 h; summary of the method: as §1
Nakaseomyces glabratus [10] = test: Antifungal activity against Candida glabrata ATCC 90030 after 48 hrs by spectrophotometry; format: functional; conditions: ATCC 90030, 48 h; summary of the method: as §1
Candida albicans [11] = test: Antifungal activity against Candida albicans ATCC 90028 after 48 hrs by spectrophotometry; format: functional; conditions: ATCC 90028, 48 h; summary of the method: as §1
Cryptococcus neoformans [12] = test: Antifungal activity against Cryptococcus neoformans ATCC 90113 at 20 ug/ml after 72 hrs; format: functional, organism-based
Pichia kudriavzevii [13] = test: Antifungal activity against Candida krusei ATCC 6258 at 20 ug/ml after 48 hrs; format: functional, organism-based
Aspergillus fumigatus [14] = test: Antifungal activity against Aspergillus fumigatus ATCC 90906 at 20 ug/ml after 48 hrs; format: functional, organism-based
Candida albicans [15] = test: Antifungal activity against Candida albicans ATCC 90028 at 20 ug/ml after 48 hrs; format: functional, organism-based
Aspergillus fumigatus [16] = test: Antifungal activity against Aspergillus fumigatus ATCC 90906 at 20 ug/ml after 48 hrs by spectrophotometry; format: functional, organism-based
Cryptococcus neoformans [17] = test: Antifungal activity against Cryptococcus neoformans ATCC 90113 at 20 ug/ml after 72 hrs by spectrophotometry; format: functional, organism-based
Candida albicans [18] = test: Antifungal activity against Candida albicans ATCC 90028 at 20 ug/ml after 48 hrs by spectrophotometry; format: functional, organism-based
Pichia kudriavzevii [19] = test: Antifungal activity against Candida krusei ATCC 6258 at 20 ug/ml after 48 hrs by spectrophotometry; format: functional, organism-based
Candida albicans [20] = test: Antifungal activity against Candida albicans SC5314 infected in CD-1 mouse assessed as host survival at 5 mg/kg, ip administered 4, 24, 48, 72, and 96 hrs post inoculation measured up to 8 days relative to control; format: functional, organism-based; set-up: dose 5 mg/kg
Leishmania donovani = test: Antileishmanial activity against Leishmania donovani in ip dosed mouse model of leishamniasis; format: functional
Candida albicans [21] = test: Antifungal activity against Candida albicans SC5314 infected in CD-1 mouse assessed as host survival at 25 mg/kg, po administered 4, 24, 48, 72, and 96 hrs post inoculation measured up to 12 days relative to control; format: functional, organism-based; set-up: dose 25 mg/kg
Summary of the method: (§2)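 Male CD1 mice, 6-7 weeks old, five per group, infected by tail-vein injection of 1 × 10^6 C. albicans SC5314 cells. Dosed intraperitoneally or orally at 4, 24, 48, 72 and 96 h post inoculation; PBS-treated controls. Survival followed for 12 days and compared by Log-rank test.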

Candida albicans [22] = test: Antifungal activity against Candida albicans SC5314 infected in CD-1 mouse assessed as host survival at 5 mg/kg, po administered 4, 24, 48, 72, and 96 hrs post inoculation measured up to 12 days relative to control; format: functional, organism-based; set-up: dose 5 mg/kg; summary of the method: as §2
Candida albicans [23] = test: Antifungal activity against Candida albicans SC5314 infected in CD-1 mouse assessed as host survival at 1 mg/kg, ip administered 4, 24, 48, 72, and 96 hrs post inoculation measured up to […] relative to control; format: functional, organism-based; set-up: dose 1 mg/kg

Structure (SMILES) | IC50 (HepG2) | IC50 [1] | IC50 (Vero) | MFC (Cryptococcus neoformans [2]) | MFC (Pichia kudriavzevii [3]) | MFC (Aspergillus fumigatus [4]) | MFC (Candida albicans [5]) | MFC (Nakaseomyces glabratus [6]) | MIC (Aspergillus fumigatus [7]) | MIC (Cryptococcus neoformans [8]) | MIC (Pichia kudriavzevii [9]) | MIC (Nakaseomyces glabratus [10]) | MIC (Candida albicans [11]) | Activity (Cryptococcus neoformans [12]) | Activity (Pichia kudriavzevii [13]) | Activity (Candida albicans [15]) | Activity (Cryptococcus neoformans [17]) | Activity (Candida albicans [18]) | Activity (Pichia kudriavzevii [19]) | further results
CCCCCCCCCCCCCCCCOP(=O)([O-])OCC[N+](C)(C)Cc1ccc([N+](=O)[O-])cc1 | 11.5 µg/mL (≈ 21.8 µM) | 1.6 µg/mL (≈ 3.03 µM) | > 25 µg/mL | 2.5 µg/mL (≈ 4.73 µM) | 3.3 µg/mL (≈ 6.24 µM) | 7.5 µg/mL (≈ 14.2 µM) | 2.5 µg/mL (≈ 4.73 µM) | 2.5 µg/mL (≈ 4.73 µM) | 2.5 µg/mL (≈ 4.73 µM) | 2.5 µg/mL (≈ 4.73 µM) | 2.5 µg/mL (≈ 4.73 µM) | 2.5 µg/mL (≈ 4.73 µM) | 2.5 µg/mL (≈ 4.73 µM) |  |  |  |  |  |  | 
CCCCCCCCCCCCCCCCOP(=O)([O-])OCC[N+](C)(C)Cc1ccc(OC)cc1 | 12.9 µg/mL (≈ 25.1 µM) | 1.9 µg/mL (≈ 3.7 µM) | > 25 µg/mL | 4.2 µg/mL (≈ 8.18 µM) | 3.3 µg/mL (≈ 6.42 µM) | 7.5 µg/mL (≈ 14.6 µM) | 4.2 µg/mL (≈ 8.18 µM) | 3.3 µg/mL (≈ 6.42 µM) | 2.5 µg/mL (≈ 4.87 µM) | 4.2 µg/mL (≈ 8.18 µM) | 2 µg/mL (≈ 3.89 µM) | 2.5 µg/mL (≈ 4.87 µM) | 4.2 µg/mL (≈ 8.18 µM) |  |  |  |  |  |  | 
C=CC[N+](C)(C)CCOP(=O)([O-])OCCCCCCCCCCCCCCCC | 13.2 µg/mL (≈ 30.4 µM) | 4.1 µg/mL (≈ 9.46 µM) | > 25 µg/mL |  |  |  |  | 16.6 µg/mL (≈ 38.3 µM) |  |  |  | 16.6 µg/mL (≈ 38.3 µM) |  | inactive | inactive | inactive | inactive | inactive | inactive | Activity (Aspergillus fumigatus [14]): inactive; Activity (Aspergillus fumigatus [16]): inactive
CCCCCCCCCCCCCCCCOP(=O)([O-])OCC[N+](C)(C)C/C=C/c1ccccc1 | 19.6 µg/mL (≈ 38.5 µM) | 2.1 µg/mL (≈ 4.12 µM) | > 25 µg/mL |  | 3.3 µg/mL (≈ 6.47 µM) | 5 µg/mL (≈ 9.81 µM) |  | 3.3 µg/mL (≈ 6.47 µM) | 2.5 µg/mL (≈ 4.9 µM) |  | 3.3 µg/mL (≈ 6.47 µM) | 2.5 µg/mL (≈ 4.9 µM) |  | inactive |  | inactive | inactive | inactive |  | 
CCCCCCCCCCCCCCCCOP(=O)([O-])OCC[N+](C)(C)C [MILTEFOSINE] | > 25 µg/mL | 2.7 µg/mL (≈ 6.62 µM) | > 25 µg/mL | 2.1 µg/mL (≈ 5.15 µM) | 3.3 µg/mL (≈ 8.1 µM) | 9.2 µg/mL (≈ 22.6 µM) | 2.5 µg/mL (≈ 6.13 µM) | 4.2 µg/mL (≈ 10.3 µM) | 2.9 µg/mL (≈ 7.12 µM) | 2.1 µg/mL (≈ 5.15 µM) | 2.5 µg/mL (≈ 6.13 µM) | 3.3 µg/mL (≈ 8.1 µM) | 2.5 µg/mL (≈ 6.13 µM) |  |  |  |  |  |  | Activity (Candida albicans [20]): inactive; ED50 (Leishmania donovani): 7.72 mg/kg
CCCCCCCCCCCCCCCCOP(=O)([O-])OCC[N+](C)(C)Cc1ccc(Br)cc1 | 21.3 µg/mL (≈ 37.9 µM) | 5.5 µg/mL (≈ 9.78 µM) | > 25 µg/mL |  |  | 20 µg/mL (≈ 35.6 µM) |  | 10.8 µg/mL (≈ 19.2 µM) | 20 µg/mL (≈ 35.6 µM) |  |  | 10.8 µg/mL (≈ 19.2 µM) |  | inactive | inactive | inactive | inactive | inactive | inactive | 
CCCCCCCCCCCCCCCCCCOP(=O)([O-])OCC[N+](C)(C)Cc1ccccc1 | 13 µg/mL (≈ 25.4 µM) | 4.7 µg/mL (≈ 9.18 µM) | > 25 µg/mL |  |  |  |  | 4.2 µg/mL (≈ 8.21 µM) |  |  |  | 4.2 µg/mL (≈ 8.21 µM) |  | inactive | inactive | inactive | inactive | inactive | inactive | Activity (Aspergillus fumigatus [14]): inactive; Activity (Aspergillus fumigatus [16]): inactive
CCCCCCCCCCCCCCCCOP(=O)([O-])OCC[N+](C)(C)Cc1ccccc1 | > 25 µg/mL | 4.8 µg/mL (≈ 9.92 µM) | > 25 µg/mL | 3.3 µg/mL (≈ 6.82 µM) | 15 µg/mL (≈ 31 µM) | 2.5 µg/mL (≈ 5.17 µM) | 2.5 µg/mL (≈ 5.17 µM) | 3.3 µg/mL (≈ 6.82 µM) | 2.5 µg/mL (≈ 5.17 µM) | 3.3 µg/mL (≈ 6.82 µM) | 5 µg/mL (≈ 10.3 µM) | 3.3 µg/mL (≈ 6.82 µM) | 2.5 µg/mL (≈ 5.17 µM) |  |  |  |  |  |  | Activity (Candida albicans [21]): inactive; Activity (Candida albicans [22]): inactive; Activity (Candida albicans [20]): inactive; Activity (Candida albicans [23]): inactive
CCCCCCCCCCCCCCOP(=O)([O-])OCC[N+](C)(C)Cc1ccccc1 | > 25 µg/mL | 10.8 µg/mL (≈ 23.7 µM) | > 25 µg/mL | 3.3 µg/mL (≈ 7.24 µM) | 10 µg/mL (≈ 21.9 µM) |  | 8.3 µg/mL (≈ 18.2 µM) | 8.3 µg/mL (≈ 18.2 µM) | 10 µg/mL (≈ 21.9 µM) | 3.3 µg/mL (≈ 7.24 µM) | 10 µg/mL (≈ 21.9 µM) | 8.3 µg/mL (≈ 18.2 µM) | 6.7 µg/mL (≈ 14.7 µM) |  |  |  |  |  |  | 
COc1cccc2c1C(=O)c1c(O)c3c(c(O)c1C2=O)C[C@@](O)(C(=O)CO)C[C@@H]3O[C@H]1C[C@H](N)[C@H](O)[C@H](C)O1 [DOXORUBICIN] | 0.9 µg/mL (≈ 1.66 µM) | 0.7 µg/mL (≈ 1.29 µM) | > 5 µg/mL |  |  |  |  |  |  |  |  |  |  |  |  |  |  |  |  | 
CCCCCCCCCCCCCCCCOP(=O)([O-])OCC[N+](C)(C)Cc1ccc(Cl)cc1 | 21 µg/mL (≈ 40.5 µM) | 3.2 µg/mL (≈ 6.18 µM) | > 25 µg/mL |  |  | 12.5 µg/mL (≈ 24.1 µM) |  | 11.2 µg/mL (≈ 21.6 µM) | 12.5 µg/mL (≈ 24.1 µM) |  |  | 11.2 µg/mL (≈ 21.6 µM) |  | inactive | inactive | inactive | inactive | inactive | inactive | 
C[C@@H]1[C@H](O)[C@@H](C)/C=C/C=C/C=C/C=C/C=C/C=C/C=C/[C@H](O[C@@H]2O[C@H](C)[C@@H](O)[C@H](N)[C@@H]2O)C[C@@H]2O[C@](O)(C[C@@H](O)C[C@@H](O)[C@H](O)CC[C@@H](O)C[C@@H](O)CC(=O)O[C@H]1C)C[C@H](O)[C@H]2C(=O)O [AMPHOTERICIN B] |  |  |  |  | 1.7 µg/mL (≈ 1.84 µM) | 5 µg/mL (≈ 5.41 µM) | 1 µg/mL (≈ 1.08 µM) | 1.5 µg/mL (≈ 1.62 µM) | 2.5 µg/mL (≈ 2.71 µM) |  | 1.7 µg/mL (≈ 1.84 µM) | 1.3 µg/mL (≈ 1.41 µM) | 0.9 µg/mL (≈ 0.974 µM) |  |  |  |  |  |  | 
